# Screening data (PubChem BioAssay)
# TNF death inh = inhibitors of TNF-alpha induced necroptosis in Jurkat FADD-/- cells; Jurkat FADD-/- TNF necroptosis rescue, ATP luminescence, 24 h; 0 = TNF only, 100 = no-TNF cells; activation (protection from cell death), % at 10 µM; actives 0.068% (n = 220,000);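 active means activation, meaning protection from cell death, of at least 50% relative to plate controls; inactive means activation below 50%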;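 further: necroptosis triggered by 40 ng/mL TNF-alpha added together with compound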
# L929 necroptosis = blocks zVAD induced death of L929 cells; viability rescue, % at 10 µM; L929 zVAD necroptosis rescue, ATP luminescence, 24 h; with zVAD 60 µM; AID 1377; actives 0.38% (n = 220,000);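 active means activation, scaled between plate controls, above about 75%, limit read from the data; inactive means activation under that limit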;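 further: 0% = zVAD with DMSO and 100% = DMSO alone without zVAD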
# STAT3 inh-1 = inhibitors of IL-6 induced STAT3 signaling | U3A cells, IL-6 STAT3-luciferase reporter, luminescence; host cell line lacks STAT1 | actives 0.89% (n = 190,000) | inhibition, % at 5.5 µM;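 active means inhibition above the mean inhibition across all screened compounds plus 3 SD, cut at about 44% in these data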;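 further: 0% = DMSO only wells and 100% = 100 µM nifuroxazide control wells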
# STAT1 blocker = STAT1 signaling inhibition; actives 0.35% (n = 200,000); NIH 3T3 STAT1-luciferase reporter, IFN-gamma, luminescence; inhibition, % at 5.5 µM;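 active means inhibition above a set limit, the mean inhibition across all tested compounds plus 3 SD, cut at about 34% in these data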;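 further: 0% = IFN-gamma with DMSO and 100% = IFN-gamma with 300 µM nifuroxazide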
# STAT3 act = STAT3 signaling activation. U3A cells, IL-6 STAT3-luciferase reporter, luminescence; 100% = signal with IL-6 EC80 alone. activation (% of control), % at 5.6 µM. actives 0.91% (n = 190,000);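 active means activation above the screen-wide mean of compound activation plus 3 SD, cut at about 130% in these data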;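 further: 0% = background luminescence of wells with medium and substrate only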
#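 Assay system – human STAT1-deficient U3A cells with stable STAT3-luciferase reporter · Also added – IL-6 (33 ng/mL) · Schedule – compound 1 h, then IL-6 6 h at 37 °C · Technique – reporter luminescence signal · Evaluation – % activation versus median of IL-6-stimulated wells · Benchmarks – IL-6-only wells as 100% reference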
# STAT3 inh-2 = STAT3 inhibition, confirmation assay; actives 45% (n = 1,200); U3A cells, IL-6 STAT3 luciferase reporter, luminescence; cell line lacks STAT1; AID 1265; shares compounds with STAT3 inh-1; inhibition, % at 5.7 µM;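 active means inhibition above the hit cutoff computed for the primary STAT3 screen, cut at about 44% in these data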;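 further: 0% = IL-6 plus DMSO and 100% = IL-6 plus nifuroxazide control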
# NFkB inh 2 = NF-kappaB inhibition in STAT3 inhibitor counter-screen; shares compounds with STAT3 inh-1; AID 1308; inhibition, % at 5.7 µM; HEK293T NF-kB luciferase reporter, TNF-alpha induced; actives 36% (n = 1,200);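 active means inhibition above the mean of solvent-only control wells plus 3 SD, cutoff set per campaign, cut at about 13% in these data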;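 further: 0% = TNF-alpha with DMSO and 100% = TNF-alpha with MG high control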
# STAT1 inh STAT3c = counter-screen for STAT3 inhibitors: STAT1 inhibition; shares compounds with STAT3 inh-1; NIH 3T3 STAT1-luciferase reporter, IFN-gamma induced, luminescence; inhibition, % at 5.7 µM; actives 27% (n = 1,200);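 active means inhibition above the mean plus 3 SD of solvent-only control wells, limit set per screening run, cut at about 16% in these data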;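 further: 0% = DMSO with IFN-gamma and 100% = nifuroxazide control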
# The depositor's hits bear a star; x = not tested or not shown. Sampled rows, rich in hits. Any-hit rate of the full collection: about 2.1%.
SMILES,TNF death inh,L929 necroptosis,STAT3 inh-1,STAT1 blocker,STAT3 act,STAT3 inh-2,NFkB inh 2,STAT1 inh STAT3c
COc1cc(C(=O)NCc2ccc(-c3nc4ccccc4s3)cc2)cc(OC)c1OC,1,1,-1,-46,104,x,x,x
COc1ccc(-n2c(C)nc3c(cnn3-c3ccc(Cl)cc3)c2=O)cc1,-6,1,52*,13,60,42,9,8
O=C1N=C(C=c2ccc(=Cc3[nH]c(=O)[nH]c3O)cc2)C(=O)N1,4,-1,x,x,x,x,x,x
CCOC(=O)/C(C#N)=C\c1cc(C)n(-c2ccccc2)c1C,0,0,45*,-71,64,0,-35,-149
CCc1ccc(-c2nc(-c3ccncc3)no2)cc1,-8,0,57*,-18,58,29,-14,-99
NNC(=S)NC1CCCCC1,1,0,17,-7,93,x,x,x
COC(=O)c1ccc(NC(=S)NC2CC2)cc1,-1,0,17,-2,91,x,x,x
CC(=O)N1CCc2cc(C(=O)CN3CCN(c4cccc(Cl)c4)CC3)ccc21,-4,-1,45*,5,68,17,-8,-14
O=C(Nc1ccc(S(=O)(=O)N2CCCCC2)cc1)c1ccc(CN2CCOCC2)cc1,-14,-2,83*,12,33,80*,29*,9
CC(=O)c1c(C)[nH]c(C(=O)COc2cc(C)cc(C)c2)c1C,-9,0,44*,12,66,36,7,12
Cc1nnc(N2CCOCC2)c2nn(-c3ccccc3)c(C)c12,-1,1,13,2,90,x,x,x
CC(C)OC(=O)c1cccc(C(=O)Oc2ccc(Br)cc2)n1,-1,0,5,6,99,x,x,x
Cc1ccc(/C=C2/NC(=O)N(Cc3ccccc3F)C2=O)s1,1,2,4,-9,108,x,x,x
CCN(CC)c1ccc(/C=N/N2C(=O)c3ccccc3C2=O)cc1,2,1,6,5,94,x,x,x
CCCCC1CCC(c2nc(-c3ccccn3)no2)CC1 (centres undefined),-4,0,72*,-3,45,22,-39,-85
C/C(=N\NC(=O)c1ccccc1O)c1cccs1,-4,4,61*,-14,51,29,-2,-8
COCCn1c(C)cc(C(=O)CSc2nnc3ccccn23)c1C,0,0,74*,31,43,21,0,-32
NC(=O)Cc1ccc(Nc2nnc(-c3ccccc3)c3ccccc23)cc1,-2,0,6,3,94,x,x,x
O=C(CSc1nc(-c2ccco2)cc(C(F)(F)F)n1)Nc1ccc(C(=O)N2CCCCC2)cc1,-7,-1,50*,7,62,46*,15*,18*
COc1ccc(CCN2C(=O)C3C4C=CC(C3C2=O)C2C(=O)N(CCc3ccc(OC)c(OC)c3)C(=O)C42)cc1OC (centres undefined),-8,1,68*,14,44,66*,29*,13
O=C(Nc1ccc2c(c1)OCO2)N1CCN(Cc2ccco2)CC1,0,0,45*,7,67,9,-11,-2
COc1ccc2c(c1)oc(=O)c1c3ccccc3[nH]c21,-10,20,60*,-32,53,62*,-10,-53
O=C(Nc1ccc(S(=O)(=O)N2CCCC2)cc1)c1ccc(CN2CCOCC2)cc1,-10,0,65*,5,50,52*,15*,13
COc1ccc2nc3c(cc2c1)c(NC(=O)c1cccs1)nn3CC(C)C,7,1,59*,7,51,54*,-10,2
CCOc1ccc(CN2C(=O)c3ccccc3C2=O)cc1C(=O)Nc1nnc(SCC)s1,2,x,13,5,92,x,x,x
SMILES,TNF death inh,L929 necroptosis,STAT3 inh-1,STAT1 blocker,STAT3 act,STAT3 inh-2,NFkB inh 2,STAT1 inh STAT3c
O=C(Nc1ccc(Cc2ccncc2)cc1)c1ccc(S(=O)(=O)N2CCOCC2)cc1,-17,0,70*,14,45,57*,12,12
CC(C)COc1ccc(C(=O)Nc2scc(-c3ccc(Cl)cc3Cl)c2C(N)=O)cc1,-13,1,49*,-1,67,36,11,1
N#C/C(=N\Nc1cccc(Cl)c1)C(=O)c1ccccc1,-6,1,12,7,95,x,x,x
O=C(NCc1ccccc1)C(=O)Nc1nc(-c2ccccc2)cs1,6,6,x,x,x,x,x,x
CC(C)n1c(NCCc2ccccc2)nc2c1c(=O)n(C)c(=O)n2C,-7,0,45*,31,65,38,8,32*
O=C(N/N=C/c1ccc([N+](=O)[O-])o1)c1cn(-c2ccccc2)nc1-c1ccc(Cl)cc1,-1,1,16,-8,93,x,x,x
c1ccc(C(Cc2nc(-c3ccncc3)no2)c2ccccc2)cc1,-9,0,65*,-15,48,52*,7,-11
CCN(C1CCCCC1)S(=O)(=O)c1ccc(S(=O)(=O)N2CCN(CCC#N)CC2)cc1,0,-1,7,2,98,x,x,x
Oc1ccccc1Nc1nc(NCC2CCCO2)c2ccccc2n1 (centres undefined),-5,1,50*,4,64,33,-7,0
COc1ccc(C(=O)CSc2nnc(Cn3cnc4ccccc43)o2)cc1,-11,0,73*,10,42,49*,14*,2
Cc1oc(-c2ccccc2F)nc1CS(=O)(=O)CC(=O)NC1CCCC1,0,-1,-1,-8,100,x,x,x
CCn1c(-c2ccc(N(C)C)cc2)nc2ccccc21,-8,1,44*,-8,64,16,-35,-36
CS(=O)(=O)N1CCN(CC(=O)NC2CCCCC2)CC1,0,9,3,0,102,x,x,x
CCCCN1C(=O)C(NC(=O)C2CC2)(C(F)(F)F)C2=C1CC(C)(C)CC2=O (centres undefined),-1,3,10,-3,98,x,x,x
CC1CCN(c2nc(CN3CCCCC3)nc3scc(-c4ccccc4)c23)CC1,2,0,5,2,97,x,x,x
Cc1cc(/C=N/NC(=O)c2cccs2)c(C)n1-c1ccccc1,-13,0,68*,21,46,12,27*,-79
Cc1ccc(NC(=S)N(CCCN(C)C)Cc2cc3cc4c(cc3[nH]c2=O)OCO4)c(C)c1,3,-1,14,3,90,x,x,x
COc1ccc(OC)c(-n2nnnc2SCC(=O)Nc2nc(C)c(C)s2)c1,1,2,8,7,97,x,x,x
COc1ccc(OC)c(CN2CCCC(C(=O)N3CCCCC3)C2)c1 (centres undefined),1,0,6,0,96,x,x,x
